Where “and” joins values, the source holds several entries; their conditions need not be identical. Identical values can stand only once.
Tested on: HEK-293T
Experiment: Multiplex assay against HEK293T
Type: toxicity, cell-based
Conditions: human
Outline: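 Imaging took place on a CQ1 microscope at 37°C and 5% CO2 once compound had been added to live cells stained at seeding with Hoechst33342, BioTracker Green Microtubule Cytoskeleton Dye, MitoTracker Red and Annexin V Alexa Fluor 680. CellPathfinder machine-learning gating classed cells as Hoechst high-intensity objects or normal cells, classed normal cells as having healthy, pyknosed or fragmented nuclei, and classed pyknosed cells as mitotic or apoptotic. Tubulin, mitochondrial-mass and membrane-permeability phenotypes are per cents of the healthy-nucleus cells.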

[1] = 12 h, 1 µM, compound concentration 1 uM
[2] = 12 h, 10 µM, compound concentration 10 uM
[3] = 24 h, 1 µM, compound concentration 1 uM
[4] = 24 h, 10 µM, compound concentration 10 uM
[5] = 48 h, 1 µM, compound concentration 1 uM
[6] = 48 h, 10 µM, compound concentration 10 uM

Cc1[nH]nc2ccc(-c3cncc(OCC(N)Cc4c[nH]c5ccccc45)c3)cc12 (stereo not drawn)
Population Apoptotic (%) [1]: 14.46% and 12.06% | Population Fragmented Nuclei (%) [1]: 1.15% and 2.53% | Population Hoechst High Intensity Objects (%) [1]: 0.86% and 0% | Population Membrane Permeable-Phenotype (%) [1]: 1.98% and 0% | Population Mitotic Cells (%) [1]: 85.54% and 87.94% | Population Normal (%) [1]: 99.14% and 100% | Population Pyknosed Nuclei (%) [1]: 69.74% and 89.24% | Total Cell Count [1]: 350 and 158 | Population Apoptotic (%) [2]: 26.81% and 37.12% | Population Fragmented Nuclei (%) [2]: 0.85% and 0% | Population Healthy Nuclei (%) [2]: 5.1% and 3.65% | Population Hoechst High Intensity Objects (%) [2]: 0.28% and 0% | Population Membrane Permeable-Phenotype (%) [2]: 0% | Population Mitochondria Different-Phenotype (%) [2]: 16.67% and 0% | Population Mitotic Cells (%) [2]: 73.19% and 62.88% | Population Normal (%) [2]: 99.72% and 100% | Population Pyknosed Nuclei (%) [2]: 94.05% and 96.35% | Total Cell Count [2]: 354 and 137 | Population Apoptotic (%) [3]: 39.92% and 29.58% | Population Fragmented Nuclei (%) [3]: 0.63% and 1.97% | Population Hoechst High Intensity Objects (%) [3]: 0.62% and 0% | Population Membrane Permeable-Phenotype (%) [3]: 1.59% and 0% | Population Mitochondria Different-Phenotype (%) [3]: 34.92% and 28.57% | Population Mitotic Cells (%) [3]: 60.08% and 70.42% | Population Normal (%) [3]: 99.38% and 100% | Population Pyknosed Nuclei (%) [3]: 79.56% and 93.42% | Total Cell Count [3]: 320 and 152 | Population Apoptotic (%) [4]: 80.3% and 96.64% | Population Fragmented Nuclei (%) [4]: 0.86% and 2.34% | Population Healthy Nuclei (%) [4]: 3.15% and 4.69% | Population Hoechst High Intensity Objects (%) [4]: 0.85% and 0% | Population Membrane Permeable-Phenotype (%) [4]: 0% and 16.67% | Population Mitochondria Different-Phenotype (%) [4]: 72.73% and 33.33% | Population Normal (%) [4]: 99.15% and 100% | Population Pyknosed Nuclei (%) [4]: 95.99% and 92.97% | Population Tubulin-Different-Phenotype (%) [4]: 72.73% and 33.33% | Total Cell Count [4]: 352 and 128 | Population Apoptotic (%) [5]: 57.46% and 49.23% | Population Fragmented Nuclei (%) [5]: 2.33% and 1.39% | Population Healthy Nuclei (%) [5]: 21.93% and 8.33% | Population Hoechst High Intensity Objects (%) [5]: 0.33% and 0.69% | Population Membrane Permeable-Phenotype (%) [5]: 0% | Population Mitochondria Different-Phenotype (%) [5]: 86.36% and 58.33% | Population Mitotic Cells (%) [5]: 42.54% and 50.77% | Population Normal (%) [5]: 99.67% and 99.31% | Population Pyknosed Nuclei (%) [5]: 75.75% and 90.28% | Total Cell Count [5]: 302 and 145 | Population Apoptotic (%) [6]: 80.14% and 100% | Population Fragmented Nuclei (%) [6]: 0.68% and 1.68% | Population Healthy Nuclei (%) [6]: 3.73% and 4.2% | Population Hoechst High Intensity Objects (%) [6]: 3.91% and 0% | Population Membrane Permeable-Phenotype (%) [6]: 9.09% and 0% | Population Mitochondria Different-Phenotype (%) [6]: 54.55% and 40% | Population Mitotic Cells (%) [6]: 19.86% and 0% | Population Normal (%) [6]: 96.09% and 100% | Population Pyknosed Nuclei (%) [6]: 95.59% and 94.12% | Population Tubulin-Different-Phenotype (%) [6]: 45.45% and 40% | Total Cell Count [6]: 307 and 119

O=C(NCc1cccc(O)c1)Nc1nc(-c2ccncc2)cs1
Population Apoptotic (%) [1]: 7.14% and 10.34% | Population Fragmented Nuclei (%) [1]: 2.92% and 3.91% | Population Healthy Nuclei (%) [1]: 52.8% and 28.12% | Population Hoechst High Intensity Objects (%) [1]: 0.24% and 0% | Population Membrane Permeable-Phenotype (%) [1]: 0.92% and 0% | Population Mitochondria Different-Phenotype (%) [1]: 22.12% and 19.44% | Population Mitotic Cells (%) [1]: 92.86% and 89.66% | Population Normal (%) [1]: 99.76% and 100% | Population Pyknosed Nuclei (%) [1]: 44.28% and 67.97% | Population Apoptotic (%) [2]: 7.43% and 12.61% | Population Fragmented Nuclei (%) [2]: 2.74% and 5.1% | Population Healthy Nuclei (%) [2]: 52.13% and 34.18% | Population Hoechst High Intensity Objects (%) [2]: 0% | Population Membrane Permeable-Phenotype (%) [2]: 4.09% and 0% | Population Mitochondria Different-Phenotype (%) [2]: 19.88% and 13.43% | Population Mitotic Cells (%) [2]: 92.57% and 87.39% | Population Normal (%) [2]: 100% | Population Pyknosed Nuclei (%) [2]: 45.12% and 60.71% | Total Cell Count [2]: 328 and 196 | Population Apoptotic (%) [3]: 13.54% and 22% | Population Fragmented Nuclei (%) [3]: 2.1% and 4.17% | Population Healthy Nuclei (%) [3]: 77.73% and 54.17% | Population Hoechst High Intensity Objects (%) [3]: 0% | Population Membrane Permeable-Phenotype (%) [3]: 0.54% and 0% | Population Mitochondria Different-Phenotype (%) [3]: 3.78% and 6.15% | Population Mitotic Cells (%) [3]: 86.46% and 78% | Population Normal (%) [3]: 100% | Population Pyknosed Nuclei (%) [3]: 20.17% and 41.67% | Population Tubulin-Different-Phenotype (%) [3]: 3.51% and 9.23% | Population Apoptotic (%) [4]: 12.64% and 13.27% | Population Fragmented Nuclei (%) [4]: 3.74% | Population Healthy Nuclei (%) [4]: 72.99% and 50.47% | Population Hoechst High Intensity Objects (%) [4]: 0% and 0.93% | Population Membrane Permeable-Phenotype (%) [4]: 1.1% and 0% | Population Mitochondria Different-Phenotype (%) [4]: 5.86% and 10.19% | Population Mitotic Cells (%) [4]: 87.36% and 86.73% | Population Normal (%) [4]: 100% and 99.07% | Population Pyknosed Nuclei (%) [4]: 23.26% and 45.79% | Population Tubulin-Different-Phenotype (%) [4]: 5.86% and 3.7% | Total Cell Count [4]: 374 and 216 | Population Apoptotic (%) [5]: 17.39% and 25% | Population Fragmented Nuclei (%) [5]: 2.27% and 10.14% | Population Healthy Nuclei (%) [5]: 86.57% and 68.24% | Population Hoechst High Intensity Objects (%) [5]: 0.16% and 0.67% | Population Membrane Permeable-Phenotype (%) [5]: 5.42% and 4.95% | Population Mitochondria Different-Phenotype (%) [5]: 14.95% and 15.84% | Population Mitotic Cells (%) [5]: 82.61% and 75% | Population Normal (%) [5]: 99.84% and 99.33% | Population Pyknosed Nuclei (%) [5]: 11.17% and 21.62% | Population Apoptotic (%) [6]: 22.81% and 34.48% | Population Fragmented Nuclei (%) [6]: 4.16% and 5.49% | Population Healthy Nuclei (%) [6]: 85.07% and 70.04% | Population Hoechst High Intensity Objects (%) [6]: 0.19% and 0% | Population Membrane Permeable-Phenotype (%) [6]: 4% and 0.6% | Population Mitochondria Different-Phenotype (%) [6]: 19.78% and 24.1% | Population Mitotic Cells (%) [6]: 77.19% and 65.52% | Population Normal (%) [6]: 99.81% and 100% | Population Pyknosed Nuclei (%) [6]: 10.78% and 24.47% | Population Tubulin-Different-Phenotype (%) [6]: 0.89% and 5.42% | Total Cell Count [6]: 530 and 237
